Laboratory results taken from ChEMBL document CHEMBL4834403, “Design and Synthesis of Novel Epigenetic Inhibitors Targeting Histone Deacetylases, DNA Methyltransferase 1, and Lysine Methyltransferase G9a with In Vivo Efficacy in Multiple Myeloma” (J Med Chem, 2021).
The source made the active and inactive calls. No cut-off for these calls is given here.

Columns and labels:
THLE-2 = assay: Cytotoxicity against human THLE-2 cells assessed as decrease in cell viability measured after 72 hrs by Vialight-plus cell proliferation assay; format: cell-based; conditions: thle-2, 72 h
Summary of the method: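 Human THLE-2 cells exposed to compound for 72 h. Cytotoxicity reported as LC50 and pLC50, averaged from at least two independent experiments on different days.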

[1] = Permeability of the compound in PBS/EtOH buffer (70:30) incubated for 18 hrs by UV plate reader based PAMPA assay; format: ADME; conditions: read-out: permeability
MM1.S = assay: Antiproliferative activity against human MM1.S cells assessed as inhibition of cell proliferation measured up to 72 hrs by CellTiter96 Aqueous one reagent based assay; format: functional
Histone deacetylase 2 = Histone deacetylase 2 (Homo sapiens, UniProt Q92769)
Sequence of Histone deacetylase 2 (Q92769 whole entry): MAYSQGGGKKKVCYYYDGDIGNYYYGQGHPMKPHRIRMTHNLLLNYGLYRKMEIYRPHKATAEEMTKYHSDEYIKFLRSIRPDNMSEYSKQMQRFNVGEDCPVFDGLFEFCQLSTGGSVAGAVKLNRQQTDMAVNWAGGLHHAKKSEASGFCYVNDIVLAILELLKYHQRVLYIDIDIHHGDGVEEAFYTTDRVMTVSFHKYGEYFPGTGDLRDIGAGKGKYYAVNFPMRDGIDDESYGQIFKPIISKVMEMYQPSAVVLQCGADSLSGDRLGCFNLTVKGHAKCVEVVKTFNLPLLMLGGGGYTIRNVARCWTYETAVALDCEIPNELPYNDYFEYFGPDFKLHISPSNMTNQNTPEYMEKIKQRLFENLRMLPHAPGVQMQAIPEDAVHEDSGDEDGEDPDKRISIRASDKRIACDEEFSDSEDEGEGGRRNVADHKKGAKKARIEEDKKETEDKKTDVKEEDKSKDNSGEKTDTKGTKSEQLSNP

[2] = target: T1, Histone-lysine N-methyltransferase EHMT2 (Homo sapiens, UniProt Q96KQ7); assay: Inhibition of human G9a enzyme using histone monomethyl-H3K9 peptide as substrate incubated for 1 hr in presence of SAM by TR-FRET assay
T1 sequence (Q96KQ7 whole entry): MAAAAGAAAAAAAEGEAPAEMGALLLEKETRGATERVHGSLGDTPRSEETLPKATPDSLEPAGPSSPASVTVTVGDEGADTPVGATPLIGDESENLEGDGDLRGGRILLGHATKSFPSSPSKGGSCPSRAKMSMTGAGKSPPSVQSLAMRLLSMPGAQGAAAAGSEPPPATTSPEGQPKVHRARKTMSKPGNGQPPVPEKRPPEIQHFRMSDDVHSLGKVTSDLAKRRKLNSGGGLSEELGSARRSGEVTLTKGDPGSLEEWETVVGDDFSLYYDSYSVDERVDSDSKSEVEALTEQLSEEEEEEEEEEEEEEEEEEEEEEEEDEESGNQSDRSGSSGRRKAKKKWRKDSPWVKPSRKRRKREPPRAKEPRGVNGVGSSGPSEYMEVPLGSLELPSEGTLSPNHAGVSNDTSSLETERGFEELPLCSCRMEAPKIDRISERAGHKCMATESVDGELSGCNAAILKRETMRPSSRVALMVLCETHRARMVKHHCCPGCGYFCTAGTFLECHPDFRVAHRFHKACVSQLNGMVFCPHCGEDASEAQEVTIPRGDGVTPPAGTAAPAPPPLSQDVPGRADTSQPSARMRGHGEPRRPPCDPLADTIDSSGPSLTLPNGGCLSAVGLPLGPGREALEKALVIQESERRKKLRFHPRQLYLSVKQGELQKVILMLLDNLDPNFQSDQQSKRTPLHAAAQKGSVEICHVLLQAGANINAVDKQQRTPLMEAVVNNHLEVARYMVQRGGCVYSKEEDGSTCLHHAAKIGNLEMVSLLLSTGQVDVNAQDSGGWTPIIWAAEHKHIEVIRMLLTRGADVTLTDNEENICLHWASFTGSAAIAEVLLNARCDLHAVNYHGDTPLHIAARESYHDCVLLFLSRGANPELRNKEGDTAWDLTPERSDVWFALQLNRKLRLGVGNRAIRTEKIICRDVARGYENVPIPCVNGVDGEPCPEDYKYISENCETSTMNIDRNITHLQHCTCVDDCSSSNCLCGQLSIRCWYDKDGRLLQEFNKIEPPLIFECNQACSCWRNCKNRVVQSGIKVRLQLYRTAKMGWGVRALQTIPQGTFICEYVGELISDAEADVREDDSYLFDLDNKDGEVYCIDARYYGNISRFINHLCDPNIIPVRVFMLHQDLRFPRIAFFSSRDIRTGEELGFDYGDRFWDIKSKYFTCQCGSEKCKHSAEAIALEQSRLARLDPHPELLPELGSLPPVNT

Histone deacetylase 1 = Histone deacetylase 1 (Homo sapiens, UniProt Q13547); assay: Inhibition of full length human C-terminal His-tagged/C-terminal Flag-tagged HDAC1 using fluorogenic acetylated peptide as substrate incubated for 30 mins by fluorescence plate reader assay
Sequence of Histone deacetylase 1 (Q13547 whole entry): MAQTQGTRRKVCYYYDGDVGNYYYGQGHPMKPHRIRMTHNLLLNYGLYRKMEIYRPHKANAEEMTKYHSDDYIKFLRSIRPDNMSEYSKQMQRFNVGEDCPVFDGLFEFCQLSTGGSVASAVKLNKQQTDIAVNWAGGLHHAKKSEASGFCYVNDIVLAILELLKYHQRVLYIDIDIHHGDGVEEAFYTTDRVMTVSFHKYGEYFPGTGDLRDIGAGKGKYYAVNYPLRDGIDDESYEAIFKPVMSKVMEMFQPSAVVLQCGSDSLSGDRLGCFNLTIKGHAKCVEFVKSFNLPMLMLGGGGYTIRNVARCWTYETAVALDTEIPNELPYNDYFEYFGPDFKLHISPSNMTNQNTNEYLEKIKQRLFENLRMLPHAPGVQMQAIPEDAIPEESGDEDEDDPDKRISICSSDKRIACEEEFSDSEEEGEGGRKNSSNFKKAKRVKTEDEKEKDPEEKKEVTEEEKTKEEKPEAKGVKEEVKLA

[3] = target: Histone deacetylase 3/Nuclear receptor corepressor 2 (HDAC3/NCoR2) (Homo sapiens, UniProt O15379); assay: Inhibition of full length human C-terminal His-tagged HDAC3/human N-terminal GST-agged NCOR2 using fluorogenic acetylated peptide as substrate incubated for 30 mins by fluorescence plate reader assay; format: protein-complex assay
Sequence of Histone deacetylase 3/Nuclear receptor corepressor 2 (HDAC3/NCoR2) (O15379 whole entry): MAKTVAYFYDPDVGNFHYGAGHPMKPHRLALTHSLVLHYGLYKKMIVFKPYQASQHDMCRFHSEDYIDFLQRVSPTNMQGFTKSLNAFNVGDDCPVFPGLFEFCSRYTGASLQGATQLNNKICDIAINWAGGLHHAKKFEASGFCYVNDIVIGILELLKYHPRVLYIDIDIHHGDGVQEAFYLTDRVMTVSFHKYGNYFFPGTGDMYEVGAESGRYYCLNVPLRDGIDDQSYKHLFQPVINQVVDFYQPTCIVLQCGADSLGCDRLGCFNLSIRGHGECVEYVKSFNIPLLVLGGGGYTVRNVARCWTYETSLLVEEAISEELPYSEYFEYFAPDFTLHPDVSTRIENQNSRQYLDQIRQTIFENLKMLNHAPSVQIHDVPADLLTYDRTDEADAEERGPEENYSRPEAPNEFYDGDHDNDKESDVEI
Sequence of Histone deacetylase 3/Nuclear receptor corepressor 2 (HDAC3/NCoR2) (Q9Y618 whole entry, further chain): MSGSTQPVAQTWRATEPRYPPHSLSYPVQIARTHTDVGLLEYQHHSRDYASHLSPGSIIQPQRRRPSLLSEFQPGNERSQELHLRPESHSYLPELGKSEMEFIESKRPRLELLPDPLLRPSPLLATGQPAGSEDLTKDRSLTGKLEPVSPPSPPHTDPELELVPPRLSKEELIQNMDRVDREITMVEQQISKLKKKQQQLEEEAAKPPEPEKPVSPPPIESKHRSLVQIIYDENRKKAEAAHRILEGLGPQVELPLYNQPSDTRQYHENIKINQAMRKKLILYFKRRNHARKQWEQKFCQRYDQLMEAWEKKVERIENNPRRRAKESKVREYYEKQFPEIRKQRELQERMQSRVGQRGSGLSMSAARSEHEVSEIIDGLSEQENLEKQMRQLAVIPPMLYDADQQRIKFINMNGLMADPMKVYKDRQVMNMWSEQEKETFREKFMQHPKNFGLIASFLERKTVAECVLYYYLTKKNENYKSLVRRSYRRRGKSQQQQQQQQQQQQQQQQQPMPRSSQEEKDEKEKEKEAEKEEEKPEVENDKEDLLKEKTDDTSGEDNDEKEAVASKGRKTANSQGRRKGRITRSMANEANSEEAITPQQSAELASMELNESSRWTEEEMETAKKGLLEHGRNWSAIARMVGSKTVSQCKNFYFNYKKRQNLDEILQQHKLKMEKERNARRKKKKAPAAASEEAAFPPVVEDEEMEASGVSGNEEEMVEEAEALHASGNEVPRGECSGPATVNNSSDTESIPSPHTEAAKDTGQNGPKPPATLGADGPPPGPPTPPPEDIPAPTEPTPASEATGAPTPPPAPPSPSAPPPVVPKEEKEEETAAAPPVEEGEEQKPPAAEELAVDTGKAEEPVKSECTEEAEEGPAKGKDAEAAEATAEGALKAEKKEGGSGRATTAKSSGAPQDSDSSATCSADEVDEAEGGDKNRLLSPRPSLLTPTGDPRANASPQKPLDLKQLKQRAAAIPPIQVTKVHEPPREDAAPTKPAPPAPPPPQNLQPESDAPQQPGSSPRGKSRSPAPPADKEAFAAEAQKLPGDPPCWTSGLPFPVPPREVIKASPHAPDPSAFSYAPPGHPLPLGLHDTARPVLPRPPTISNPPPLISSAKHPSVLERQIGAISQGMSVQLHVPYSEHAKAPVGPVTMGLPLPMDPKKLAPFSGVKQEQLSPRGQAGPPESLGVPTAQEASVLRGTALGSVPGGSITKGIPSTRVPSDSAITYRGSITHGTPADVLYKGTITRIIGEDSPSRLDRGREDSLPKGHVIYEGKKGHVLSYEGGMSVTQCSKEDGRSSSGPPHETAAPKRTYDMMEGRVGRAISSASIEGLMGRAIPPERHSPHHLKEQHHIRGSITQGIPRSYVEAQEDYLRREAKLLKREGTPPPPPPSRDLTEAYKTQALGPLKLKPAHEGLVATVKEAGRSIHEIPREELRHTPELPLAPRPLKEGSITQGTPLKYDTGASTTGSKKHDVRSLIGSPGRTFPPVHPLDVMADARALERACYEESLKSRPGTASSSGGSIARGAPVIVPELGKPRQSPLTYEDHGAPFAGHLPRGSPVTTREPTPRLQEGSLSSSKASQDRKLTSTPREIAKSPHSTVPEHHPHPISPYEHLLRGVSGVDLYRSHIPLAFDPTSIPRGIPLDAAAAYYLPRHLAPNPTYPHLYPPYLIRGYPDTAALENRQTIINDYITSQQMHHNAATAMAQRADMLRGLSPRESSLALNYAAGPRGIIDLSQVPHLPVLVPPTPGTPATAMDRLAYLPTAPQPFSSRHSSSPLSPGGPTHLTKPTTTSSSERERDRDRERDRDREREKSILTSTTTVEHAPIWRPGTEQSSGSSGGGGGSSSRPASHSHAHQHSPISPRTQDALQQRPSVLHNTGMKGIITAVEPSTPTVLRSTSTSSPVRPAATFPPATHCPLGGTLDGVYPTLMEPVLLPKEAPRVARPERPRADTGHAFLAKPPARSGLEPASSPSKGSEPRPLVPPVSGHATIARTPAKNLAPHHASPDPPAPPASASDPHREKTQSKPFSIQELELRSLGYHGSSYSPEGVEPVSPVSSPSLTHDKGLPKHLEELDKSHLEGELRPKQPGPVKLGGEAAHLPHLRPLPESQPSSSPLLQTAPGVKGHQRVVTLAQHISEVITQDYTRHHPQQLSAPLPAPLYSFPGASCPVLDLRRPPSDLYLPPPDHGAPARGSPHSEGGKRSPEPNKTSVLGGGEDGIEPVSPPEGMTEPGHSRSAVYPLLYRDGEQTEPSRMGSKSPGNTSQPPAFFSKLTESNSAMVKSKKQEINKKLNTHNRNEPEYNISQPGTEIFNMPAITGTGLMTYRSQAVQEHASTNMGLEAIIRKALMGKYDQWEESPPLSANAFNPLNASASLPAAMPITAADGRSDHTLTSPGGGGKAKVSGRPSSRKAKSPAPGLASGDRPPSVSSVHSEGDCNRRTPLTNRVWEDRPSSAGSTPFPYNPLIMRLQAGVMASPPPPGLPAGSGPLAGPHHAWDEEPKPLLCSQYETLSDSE

[4] = target: DNA (cytosine-5)-methyltransferase 1 (Homo sapiens, UniProt P26358); assay: Inhibition of human DNMT1 enzyme using polydeoxy-inosine polydeoxy-cytosine DNA as substrate incubated for 15 mins in presence of SAM by TR-FRET assay
[5] = target: T2, Protein deacetylase HDAC6 (Homo sapiens, UniProt Q9UBN7); assay: Inhibition of full length human N-terminal GST-tagged HDAC6 using fluorogenic acetylated peptide as substrate incubated for 30 mins by fluorescence plate reader assay
T2 sequence (Q9UBN7 whole entry): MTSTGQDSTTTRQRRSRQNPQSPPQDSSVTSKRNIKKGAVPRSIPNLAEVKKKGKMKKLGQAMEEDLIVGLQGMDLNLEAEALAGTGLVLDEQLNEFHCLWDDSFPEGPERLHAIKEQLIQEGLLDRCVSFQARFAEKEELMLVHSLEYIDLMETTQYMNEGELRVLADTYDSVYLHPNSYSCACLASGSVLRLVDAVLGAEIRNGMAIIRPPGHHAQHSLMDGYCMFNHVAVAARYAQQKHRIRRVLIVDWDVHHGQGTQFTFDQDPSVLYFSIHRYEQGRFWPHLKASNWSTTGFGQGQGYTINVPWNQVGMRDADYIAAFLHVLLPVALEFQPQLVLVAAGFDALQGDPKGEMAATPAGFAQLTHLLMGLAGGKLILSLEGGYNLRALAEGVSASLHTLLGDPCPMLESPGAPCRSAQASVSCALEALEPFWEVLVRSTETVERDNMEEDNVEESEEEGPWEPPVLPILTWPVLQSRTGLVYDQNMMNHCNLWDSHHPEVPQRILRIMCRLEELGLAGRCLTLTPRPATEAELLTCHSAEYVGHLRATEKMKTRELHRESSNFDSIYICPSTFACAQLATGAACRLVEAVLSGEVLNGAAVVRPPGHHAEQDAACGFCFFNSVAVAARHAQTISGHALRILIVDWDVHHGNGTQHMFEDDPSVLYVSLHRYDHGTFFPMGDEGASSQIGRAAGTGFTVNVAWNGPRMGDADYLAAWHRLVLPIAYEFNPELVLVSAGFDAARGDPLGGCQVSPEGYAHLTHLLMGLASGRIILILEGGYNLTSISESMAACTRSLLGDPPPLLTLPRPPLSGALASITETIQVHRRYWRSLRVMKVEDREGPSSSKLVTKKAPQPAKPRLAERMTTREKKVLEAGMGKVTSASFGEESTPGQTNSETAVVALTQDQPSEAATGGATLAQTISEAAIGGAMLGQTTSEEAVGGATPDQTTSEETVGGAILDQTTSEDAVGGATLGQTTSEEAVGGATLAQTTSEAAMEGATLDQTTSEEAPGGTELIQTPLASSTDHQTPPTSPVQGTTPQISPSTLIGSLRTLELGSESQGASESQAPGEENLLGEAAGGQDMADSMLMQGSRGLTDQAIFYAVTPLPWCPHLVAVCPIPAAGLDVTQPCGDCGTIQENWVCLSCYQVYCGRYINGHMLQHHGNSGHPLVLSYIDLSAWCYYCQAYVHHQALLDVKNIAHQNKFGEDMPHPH

[6] = target: T3, Histone-lysine N-methyltransferase EHMT2 (Homo sapiens) (UniProt Q96KQ7); assay: Inhibition of G9A in human MM1.S cells assessed as decrease in H3K9Me2 levels up to 50 uM after 48 hrs by Western blot analysis; format: cell-based; conditions: dose microM <=50, time 48.0 hrs
T3 sequence (whole entry): T1 sequence (Q96KQ7 whole entry)
Summary of the method: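 MM1.S cells exposed 48 h across a concentration range. Global H3K9Ac and H3K9me2 read by Western blot; run in duplicate.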

[7] = time hrs <=72, read-out: pGI50 (converted)

Row | SMILES | LC50 (THLE-2) [nM] | pLC50 (THLE-2) | Papp at 18 h [1] [×10⁻⁶ cm/s] | GI50 (MM1.S; time hrs <=72, read-out: GI50) [nM] | GI50 (MM1.S; [7]) [nM] | IC50 (Histone deacetylase 2) [nM] | IC50 [2] [nM] | IC50 (Histone deacetylase 1) [nM] | IC50 [3] [nM] | IC50 [4] [nM] | IC50 [5] [nM] | inhibition [6]
1 | COc1cc2nc(-c3ccc(C)o3)cc(NCC3CCC(C(=O)NO)CC3)c2cc1OC (configuration not stated) | 9600 | 5.02 | 0.393 | 5830 | 5750 | 274 | > 10000 | 38 | 206 | 2850 | 41 | –
2 | COc1cc2c(cc1OCCCN1CCCC1)N=C(N)C21CCC1 | – | – | – | – | – | – | – | – | – | – | – | Active
3 | COc1cc2nc(-c3ccc(C)o3)cc(NC3CCN(c4ncc(C(=O)NO)cn4)CC3)c2cc1OC | 3090 | 5.51 | 0.596 | 1020 | 1020 | 409 | > 10000 | 63 | 73 | 7140 | 343 | –
4 | COc1cc2nc(-c3ccc(C)o3)cc(NCC3C4CCC3CN(c3ncc(C(=O)NO)cn3)C4)c2cc1OC (configuration not stated) | 1350 | 5.87 | 0.959 | 459 | 457 | 125 | > 10000 | 22 | 33 | 1680 | 239 | –
5 | COc1cc2nc(-c3ccc(C)o3)cc(NCc3ccc(C(=O)NO)cc3)c2cc1OC | 2330 | 5.63 | 0.534 | 520 | 525 | 91 | > 10000 | 14 | 44 | 5400 | 22 | –
6 | COc1cc2nc(C3CCCCC3)cc(NCC3CCN(c4ncc(C(=O)NO)cn4)CC3)c2cc1OC | 2298 | 5.64 | 0.21 | 195 | 195 | – | > 10000 | 2 | – | > 10000 | 111 | –
7 | COc1cc2c(NCC3CCN(C)CC3)cc(-c3ccc(C)o3)nc2cc1OCCCN1CCCC1 | 1300 | 5.89 | – | 3840 | 3800 | > 10000 | – | > 10000 | > 10000 | – | > 10000 | –
